Data set [1] is described as follows: Cytotoxicity against mouse […] cells assessed as reduction in cell viability after 48 hrs by MTT assay. Format: cell-based. A digest of the protocol: (§1)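 Cells kept in RPMI1640 with 10% heat-inactivated FBS, L-glutamine, pyruvate and pen-strep at 37 °C, 5% CO2. 3000 cells per well seeded for 24 hrs, then given a range of compound concentrations (DMSO final ≤0.1%) for 48 hrs. 0.5 mg/ml MTT for 2 hrs at 37 °C, dye dissolved in DMSO, absorbance at 570 nm. Quadruplicates normalized and fitted to a dose-response curve.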

A short description of data set [2]: Selectivity index, ratio of IC50 for mouse […] cells to IC50 for bloodstream form of Trypanosoma brucei brucei Lister 427. The following applies: read-out: Ratio IC50. Format: toxicity.
A further data set has as its system HEK293. The experiment in a line: Cytotoxicity against HEK293 cells assessed as reduction in cell viability after 48 hrs by MTT assay. Format: cell-based. To be noted: Homo sapiens, HEK293, 48 h. In a few lines: as §1
Background: Formazan colour is commonly taken as a measure of viable cells.

For data set [3], the system named is Trypanosoma brucei brucei. The experiment in a line: Anti-parasitic activity against bloodstream form of Trypanosoma brucei brucei Lister 427 after 48 hrs by MTS assay. To be noted: Lister 427, 48 h. Format: functional. A digest of the protocol:
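Bloodstream-form parasites grown in HMI-9 with 10% FBS at 37 °C, 7.5% CO2. 5,000 cells per well exposed to a range of compound concentrations, 0.1% DMSO, for 48 hrs at 37 °C. MTS (5% PMS) then added for 3 hrs at 37 °C, formazan read at 490 nm. Quadruplicate data normalized and fitted to a dose-response curve for IC50.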

A short description of data set [4]: Selectivity index, ratio of IC50 for HEK293 cells to IC50 for bloodstream form of Trypanosoma brucei brucei Lister 427. Format: toxicity. The following applies: human, read-out: Ratio IC50.
Data set [5] has as its system Trypanosoma brucei brucei. The experiment in a line: Inhibition of tubulin polymerization in Trypanosoma brucei brucei Lister 427 incubated for 7 hrs by Western blot analysis. A digest of the protocol: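 Parasites treated with 0.5% DMSO or different doses of compound for 7 hrs. Cells washed in TDB buffer pH 7.4, then lysed in Pipes pH 6.8 buffer with 0.2% Triton X-100 for 5 mins at 30 °C. Supernatant (soluble) and pellet (polymerized) fractions separated by centrifugation. Lysate from equal cell numbers run on 10% SDS-PAGE, western blot with TAT-1 tubulin antibody.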
(In general: In western blotting, separated proteins are transferred to a membrane and probed.)

The structures appear in SMILES notation.

As usually defined, the IC50 is the concentration at which inhibition is half-maximal.

As for `Cc1ccc(C(F)(F)F)cc1COc1cc(NC(=O)c2ccc(C(F)(F)F)cc2C(F)(F)F)ccc1N(C)S(C)(=O)=O`, the IC50 in data set [1] is above 500 µM; in the data set on HEK293 it was 102 µM; in data set [3] it was 13 µM. Moreover, the figures for the selectivity ratio in data set [2] and in data set [4] were above 38 and 8, respectively.

For the compound `CCCCCCOc1cc(NC(=O)c2ccc(C(F)(F)F)cc2C(F)(F)F)ccc1N(C)S(C)(=O)=O`, the IC50 was above 500 µM in data set [1], above 500 µM with HEK293 and 30.1 µM in data set [3]. For the same compound, the selectivity ratio in data set [2] and in data set [4] was above 17 throughout.

As for `Cc1ccc(C(F)(F)F)cc1COc1cc(NC(=O)c2cc(C(F)(F)F)cc(C(F)(F)F)c2)ccc1N(C)S(C)(=O)=O`, the values for the IC50 (in data set [1]; in the data set with HEK293; in data set [3]) were above 500 µM, above 500 µM and 15.6 µM, respectively. Further, the selectivity ratio in data set [2] and in data set [4] was above 32 each time.

Turning to `Cc1ccc(C)c(COc2cc(Nc3nccc(N)n3)ccc2N(C)S(C)(=O)=O)c1`, the IC50 in data set [1] was above 500 µM; with HEK293, above 500 µM; in data set [3], above 50 µM. Further, the selectivity ratio in data set [2] and in data set [4] was above 10 each time.

With `CCS(=O)(=O)N(C)c1ccc(NC(=O)c2ccc3c(c2)OCO3)cc1OCc1cccc(C#N)c1`, the IC50 in data set [1] was above 500 µM; in the data set on HEK293, above 500 µM; in data set [3], 23.5 µM. Moreover, the selectivity ratio in data set [2] and in data set [4] was above 21 each time.

On to `CN(c1ccc(NC(=O)c2cc(C(F)(F)F)cc(C(F)(F)F)c2)cc1OCc1cccc(C(F)(F)F)c1)S(C)(=O)=O`, for which the IC50 in data set [1] is above 500 µM; with HEK293 it was 54 µM; in data set [3] it was 8.58 µM. In addition, the selectivity ratio in data set [2] was above 58; in data set [4], 6.

On to `CCCCCCOc1cc(NC(=O)c2cc(C(F)(F)F)cc(C(F)(F)F)c2)ccc1N(C)S(C)(=O)=O`, for which the IC50 in data set [1] is above 500 µM; in the data set with HEK293 it was above 500 µM; in data set [3] it was 23 µM. Also, the selectivity ratio in data set [2] and in data set [4] was above 22 throughout.

Consider `CN(c1ccc(NC(=O)c2ccc(C#N)cc2)cc1OCc1ccc(C(F)(F)F)cc1)S(=O)(=O)Cc1ccccc1`, for which the 50% inhibitory concentration (IC50) in data set [1] was above 500 µM; in the data set with HEK293, above 500 µM; in data set [3], 0.07 µM. The selectivity ratio in data set [2] and in data set [4] was above 7140 throughout. The inhibition result in data set [5] was “Dose-dependent effect”.

`CCCCCCOc1cc(NC(=O)c2cc(C(F)(F)F)cc(C(F)(F)F)c2)ccc1N(C)S(=O)(=O)Cc1ccccc1`: the results for the IC50 (in data set [1]; with HEK293; in data set [3]) were 13.3 µM, 69.9 µM and 7.81 µM, respectively. For the same compound, the selectivity ratio is 9 in data set [2] and 2 in data set [4].

Consider `CN(c1ccc(NC(=O)c2ccc(C(F)(F)F)cc2C(F)(F)F)cc1OCc1ccccc1C(F)(F)F)S(C)(=O)=O`, for which the IC50 in data set [1] was above 500 µM; in the data set on HEK293, 34.8 µM; in data set [3], 13.3 µM. Also, the selectivity ratio was above 38 in data set [2] and 3 in data set [4].

For `CN(c1ccc(NC(=O)c2cc(C(F)(F)F)cc(C(F)(F)F)c2)cc1OCc1ccc(C(F)(F)F)cc1)S(=O)(=O)Cc1ccccc1`, the IC50 is above 500 µM in data set [1], 293 µM in the data set on HEK293 and 3.39 µM in data set [3]. In addition, the selectivity ratio in data set [2] is 86; in data set [4] it was above 147.

As for `CN(c1ccc(NC(=O)c2cc(C(F)(F)F)cc(C(F)(F)F)c2)cc1OCc1cccc(C(F)(F)F)c1)S(=O)(=O)Cc1ccccc1`, the half-inhibitory concentration (IC50) was found to be 69.5 µM in data set [1], 59.8 µM with HEK293 and 2.08 µM in data set [3]. Also, the selectivity ratio in data set [2] was 29; in data set [4], 33.

In the case of `CN(c1ccc(NC(=O)c2cc(C(F)(F)F)cc(C(F)(F)F)c2)cc1OCc1ccccc1C(F)(F)F)S(=O)(=O)Cc1ccccc1`, the IC50 in data set [1] was above 500 µM; in the data set with HEK293, above 500 µM; in data set [3], 7.13 µM. Moreover, the selectivity ratio in data set [2] and in data set [4] was above 70 in each case.

`CN(c1ccc(NC(=O)c2cc(C(F)(F)F)cc(C(F)(F)F)c2)cc1OCc1cccc(C(=N)N)c1)S(C)(=O)=O`: the IC50 was above 500 µM in data set [1], above 500 µM in the data set with HEK293 and above 50 µM in data set [3]. The selectivity ratio in data set [2] and in data set [4] was above 10 in each case.

Regarding `CN(c1ccc(NC(=O)c2cc(C(F)(F)F)cc(C(F)(F)F)c2)cc1OCc1ccccc1C(F)(F)F)S(C)(=O)=O`, the results for the IC50 (in data set [1]; with HEK293; in data set [3]) were above 500 µM, above 500 µM and 9.85 µM, respectively. Besides, the selectivity ratio in data set [2] and in data set [4] was above 51 in each case.

For `CN(c1ccc(NC(=O)c2ccc(C(F)(F)F)cc2C(F)(F)F)cc1OCc1cccc(C(F)(F)F)c1)S(C)(=O)=O`, the IC50 in data set [1] is above 500 µM; in the data set with HEK293, 80.6 µM; in data set [3], 8.42 µM. Further, the values for the selectivity ratio in data set [2] and in data set [4] were above 59 and 10, respectively.

Regarding `CN(c1ccc(NC(=O)c2ccc(C(F)(F)F)cc2C(F)(F)F)cc1OCc1cccc(C(F)(F)F)c1)S(=O)(=O)Cc1ccccc1`, the results for the IC50 (in data set [1]; with HEK293; in data set [3]) were 20.5 µM, 176 µM and 1.78 µM, respectively. In addition, the selectivity ratio in data set [2] is 99; in data set [4], 12.

With `CN(c1ccc(NC(=O)c2ccc(C(F)(F)F)cc2C(F)(F)F)cc1OCc1ccccc1C(F)(F)F)S(=O)(=O)Cc1ccccc1`, the concentration for half-maximal inhibition (IC50) is 158 µM in data set [1], above 500 µM in the data set with HEK293 and 10.5 µM in data set [3]. Further, the selectivity ratio was above 48 in data set [2] and 15 in data set [4].
